Test results: ChEMBL document CHEMBL1121772, “Synthesis and beta-lactamase inhibitory properties of 2 beta-(chloromethyl)-2 alpha-methylpenam-3 alpha-carboxylic acid 1,1-dioxide” (1981)
In brackets after ≈: the same amount, converted by molar mass.

Tests used:
Assay type in all cases: functional
[1] = test system: Staphylococcus aureus; experiment: Minimum inhibitory activity against Staphylococcus aureus A15091
Procedure, shortened: (§1)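 MICs by agar dilution: organisms were inoculated onto drug-containing agar plates with a multipoint replicating device.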

[2] = test system: Staphylococcus aureus; experiment: Minimum inhibitory activity against Staphylococcus aureus A20309; procedure, shortened: as §1
[3] = test system: Staphylococcus aureus; experiment: Minimum inhibitory activity against Staphylococcus aureus A9606; procedure, shortened: as §1
[4] = test system: Escherichia coli; experiment: Minimum inhibitory activity against Escherichia coli A9675; procedure, shortened: as §1
[5] = test system: Escherichia coli; experiment: Minimum inhibitory activity against Escherichia coli A21223; procedure, shortened: as §1
[6] = species on record: Mus musculus; experiment: Beta-lactamase inhibitory activity against Staphylococcus aureus A9606 using oral mouse protection test in mice; details: for ED50: Mus musculus, po, read-out: PD50
Procedure, shortened: (§2)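 Challenge organisms suspended in mucin (2 or 4%) and injected ip into 18-24 g Swiss-Webster (ICR strain) mice. Oral treatment given at 0 and 2 h postchallenge. Observation ran 5 days, and PD50 was calculated by the Spearman-Karber method.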

[7] = species on record: Mus musculus; experiment: Beta-lactamase inhibitory activity against Staphylococcus aureus A20379 using oral mouse protection test in mice; details: read-out: PD50; procedure, shortened: as §2
[8] = species on record: Mus musculus; experiment: Beta-lactamase inhibitory activity against Escherichia coli A21223 using oral mouse protection test in mice; details: read-out: PD50; procedure, shortened: as §2
[9] = species on record: Mus musculus; experiment: Beta-lactamase inhibitory activity against Staphylococcus aureus A15091 using oral mouse protection test in mice; details: read-out: PD50; procedure, shortened: as §2
[10] = target: Beta-lactamase (Staphylococcus aureus) (UniProt P00807); experiment: Beta-lactamase inhibitory activity from Staphylococcus aureus A9606 and minimum protective concentration was reported
[11] = target: Beta lactamase TEM-1 (Klebsiella pneumoniae) (UniProt Q7B899); experiment: Beta-lactamase inhibitory activity from Klebsiella pneumoniae A20634(TEM) and minimum protective concentration was reported
[12] = target: Metallo-beta-lactamase type 2 (Bacteroides fragilis) (UniProt P25910); experiment: Beta-lactamase inhibitory activity from […] A-22,695 and minimum protective concentration was reported
Sequence of Metallo-beta-lactamase type 2 (Bacteroides fragilis) (P25910 whole entry): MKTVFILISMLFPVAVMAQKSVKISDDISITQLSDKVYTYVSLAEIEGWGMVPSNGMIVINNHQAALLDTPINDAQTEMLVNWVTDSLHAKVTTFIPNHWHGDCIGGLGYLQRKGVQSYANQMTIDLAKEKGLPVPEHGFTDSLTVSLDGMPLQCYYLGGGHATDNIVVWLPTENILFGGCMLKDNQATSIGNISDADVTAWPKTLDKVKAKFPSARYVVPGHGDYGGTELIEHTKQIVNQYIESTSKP

Sequence of Beta-lactamase (Staphylococcus aureus) (P00807 whole entry): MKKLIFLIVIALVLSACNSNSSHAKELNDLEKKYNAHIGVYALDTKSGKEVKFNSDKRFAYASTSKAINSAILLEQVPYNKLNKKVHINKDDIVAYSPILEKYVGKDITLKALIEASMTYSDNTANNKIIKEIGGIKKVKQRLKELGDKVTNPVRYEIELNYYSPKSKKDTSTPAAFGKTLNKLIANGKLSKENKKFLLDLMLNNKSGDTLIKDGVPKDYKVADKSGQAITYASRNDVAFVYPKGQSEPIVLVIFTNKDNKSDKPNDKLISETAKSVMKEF
Sequence of Beta lactamase TEM-1 (Klebsiella pneumoniae) (Q7B899 as listed by the source): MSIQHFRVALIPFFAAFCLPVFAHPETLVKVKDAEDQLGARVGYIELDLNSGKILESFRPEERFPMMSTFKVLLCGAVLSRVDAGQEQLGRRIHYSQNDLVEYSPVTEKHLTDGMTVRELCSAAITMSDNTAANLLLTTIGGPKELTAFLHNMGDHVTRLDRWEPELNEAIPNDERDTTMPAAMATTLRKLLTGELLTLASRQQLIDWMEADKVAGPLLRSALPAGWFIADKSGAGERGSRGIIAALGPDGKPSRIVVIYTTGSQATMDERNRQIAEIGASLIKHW

Row | Compound | MIC [1] [µg/mL] | MIC [2] [µg/mL] | MIC [3] [µg/mL] | MIC [4] [µg/mL] | MIC [5] [µg/mL] | ED50 [6] [mg/kg] | ED50 [7] [mg/kg] | ED50 [8] [mg/kg] | ED50 [9] [mg/kg] | MPC [10] [µg/mL] | MPC [11] [µg/mL] | MPC [12] [µg/mL] | PD50 [6] [mg/kg]
1 | CC1(C)S[C@@H]2[C@H](NC(=O)[C@H](N)c3ccc(O)cc3)C(=O)N2[C@H]1C(=O)O.O=C(O)[C@H]1/C(=C/CO)O[C@@H]2CC(=O)N21 | 2 | 2 | 2 | 2 | 8 |  |  |  |  |  |  |  | 
2 | CC1(C)S[C@@H]2[C@H](NC(=O)[C@H](N)c3ccc(O)cc3)C(=O)N2[C@H]1C(=O)O.CC1(C)[C@H](C(=O)O)N2C(=O)C[C@H]2S1(=O)=O | 2 | 4 | 2 | 4 | 4 | 15 | 21 | 46 | 160 |  |  |  | 
3 | CC1(C)C(C(=O)O)N2C(=O)C(Cl)C2S1(=O)=O (stereo not drawn) |  |  |  |  |  |  |  |  |  | > 100 | 25 |  | 
4 | COc1cccc(OC)c1C(=O)N[C@@H]1C(=O)N2[C@@H](C(=O)O)C(C)(C)S(=O)(=O)[C@H]12 |  |  |  |  |  |  |  |  |  | > 100 | 125 |  | 
5 | CC1(C)S[C@@H]2[C@H](NC(=O)[C@H](N)c3ccc(O)cc3)C(=O)N2[C@H]1C(=O)O.C[C@]1(CCl)[C@H](C(=O)[O-])N2C(=O)C[C@H]2S1(=O)=O.[K+] [AMOXACILLIN +BL-P2013] | 1 | 2 | 1 | 2 | 2 | 24 | 34 | 16 | 72 |  |  |  | 
6 | CC1(C)S[C@@H]2[C@H](NC(=O)[C@H](N)c3ccc(O)cc3)C(=O)N2[C@H]1C(=O)O [AMOXICILLIN] | > 125 | 125 (≈ 342 µM) | > 125 | 63 (≈ 172 µM) | 125 (≈ 342 µM) | > 800 | > 200 | > 200 | > 800 |  |  |  | 
7 | C[C@]1(CCl)[C@H](C(=O)[O-])N2C(=O)C[C@H]2S1(=O)=O.[K+] [BL-P2013] | 125 | 125 | 125 | > 125 | > 125 | > 200 | > 200 | > 200 | > 200 | 3.1 | 3.1 | 12.5 | 
8 | O=C(O)[C@H]1/C(=C/CO)O[C@@H]2CC(=O)N21 [CLAVULANIC ACID] | 32 (≈ 161 µM) | 32 (≈ 161 µM) | 32 (≈ 161 µM) | 32 (≈ 161 µM) | 32 (≈ 161 µM) |  |  |  |  | 0.4 | 0.1 | 6.3 | 
9 | CC1(C)[C@H](C(=O)O)N2C(=O)C[C@H]2S1(=O)=O [SULBACTAM] | > 125 | > 125 | > 125 | 125 (≈ 536 µM) | > 125 |  | > 200 | > 200 | > 200 | 12.5 | 1.6 | 12.5 | > 200
